Bioassay records deposited in PubChem by The Scripps Research Institute Molecular Screening Center.
Only some compounds are listed: those with a hit (about 2.8% of all), similar ones and a draw of the others.
ARFGAP1 inhibitor: inhibitors of rat ARFGAP1 | Q62848 | Arfgap1-stimulated ARF1 GTP hydrolysis, GDP FP detection | inhibition, % at 16.5 µM | 360,000 tested, 0.26% active;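 active = inhibition above a per-plate limit, mean inhibition of low control wells plus 3 SD, cut at about 25% in these data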;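 note: 0% = DMSO wells with enzyme and 100% = wells lacking Arfgap1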
Target sequence (Q62848 1-136 limits assumed): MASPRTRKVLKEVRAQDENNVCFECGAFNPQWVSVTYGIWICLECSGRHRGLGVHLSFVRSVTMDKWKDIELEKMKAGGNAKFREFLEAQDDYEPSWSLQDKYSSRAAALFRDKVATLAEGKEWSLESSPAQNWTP
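Material: rat Arfgap1 catalytic domain, aa 1-136; also added: human ARF1(Δ1-17)-GTP substrate; compound dosing: one concentration, 16.5 µM, DMSO 1.26%; incubation: GTP hydrolysis reaction 2 h at 25 °C; measured by: Tracer-displacement fluorescence polarization with EDTA stop, 620/688 nm; evaluation: % inhibition from polarization; repeats: one replicate per compound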
ASAP1 inh: ASAP1 ArfGAP inhibition; Q9ULH1; ASAP1-stimulated ARF1 GTP hydrolysis, GDP FP detection; inhibition, % at 16.5 µM; 360,000 tested, 0.19% active; AID 624377; in the data active = inhibition above about 25%;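 note: 0% = vehicle with enzyme and substrate and 100% = no enzyme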
PAFAH1B3 inh: PAFAH1B3 (human) inhibition; Q15102; recombinant PAFAH1B3, FP-rhodamine probe, fluorescence polarization; inhibition, % at 3.39 µM; 340,000 tested, 0.28% active; AID 492972;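 active = inhibition above the screen-wide average of all tested compounds plus 3 SD, cut at about 25% in these data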;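 note: 0% = enzyme with DMSO only and 100% = wells lacking PAFAH1B3 protein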
Target sequence (Q15102 whole entry, looked up): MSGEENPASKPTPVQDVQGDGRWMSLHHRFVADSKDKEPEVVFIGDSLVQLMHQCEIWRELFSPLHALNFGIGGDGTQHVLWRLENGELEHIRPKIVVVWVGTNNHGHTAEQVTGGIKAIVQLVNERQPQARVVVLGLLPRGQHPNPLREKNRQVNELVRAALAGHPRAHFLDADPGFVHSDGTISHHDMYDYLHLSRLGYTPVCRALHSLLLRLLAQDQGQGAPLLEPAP
PAFAH2 inh: PAFAH2 (human) inhibition. recombinant PAFAH2, FP-rhodamine activity probe, fluorescence polarization. inhibition, % at 3.39 µM. 340,000 tested, 0.99% active;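 active = inhibition above the mean over all tested compounds plus 3 SD, cut at about 30% in these data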;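 note: inhibitors block probe labeling of enzyme so polarization drops; 0% = enzyme with DMSO and 100% = wells lacking PAFAH2 protein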
PAFAH1B2 FP inh: inhibitors of human PAFAH1B2 | P68402 | recombinant PAFAH1B2, FP-rhodamine activity probe, fluorescence polarization | inhibition, % at 3.39 µM | 340,000 tested, 1.2% active | AID 492953;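 active = inhibition above the mean of all tested compounds plus 3 SD, cut at about 24% in these data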;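 note: 0% = enzyme with DMSO and 100% = wells lacking PAFAH1B2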
Target sequence (P68402 whole entry, looked up): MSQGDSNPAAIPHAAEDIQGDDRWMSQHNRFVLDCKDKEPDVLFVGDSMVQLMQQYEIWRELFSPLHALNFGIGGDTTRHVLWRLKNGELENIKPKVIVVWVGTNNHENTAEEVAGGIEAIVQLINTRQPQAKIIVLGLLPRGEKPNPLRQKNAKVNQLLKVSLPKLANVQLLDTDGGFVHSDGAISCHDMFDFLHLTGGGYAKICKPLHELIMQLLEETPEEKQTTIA
pPAFAH inh: inhibitors of human plasma PAF acetylhydrolase (pPAFAH). recombinant pPAFAH, FP-rhodamine probe fluorescence polarization. AID 463082. 330,000 tested, 1.5% active. inhibition, % at 3.39 µM;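 active = inhibition above the mean inhibition across the screen plus 3 SD, cut at about 25% in these data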;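 note: inhibitors block binding of the rhodamine activity-based probe so polarization drops; 0% = enzyme with DMSO and 100% = wells lacking pPAFAH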
* marks the source's active call; other numbers are inactive results; / = no result given.

SMILES	ARFGAP1 inhibitor	ASAP1 inh	PAFAH1B3 inh	PAFAH2 inh	PAFAH1B2 FP inh	pPAFAH inh
CC(C)(C)c1cc(=O)n(-c2ccccc2)[nH]1	29*	4	12	8	1	5
COc1cccc(C(=O)NC(=S)N2CCN(c3ccc(C(F)(F)F)cc3[N+](=O)[O-])CC2)c1	7	3	7	1	2	26*
CCC(=O)Nc1cc(C)c(NC(=O)C23CC4CC(CC(C4)C2)C3)cn1	14	12	-2	5	32*	-2
CCCCC1OC23CCCCC2C(C#N)(C#N)C1(C#N)C(=N)O3 (stereo unspecified)	0	13	36*	41*	30*	17
CC1CCN(S(=O)(=O)c2ccc3c(c2)CCN3C(=O)CCC(=O)O)CC1	4	-19	11	1	26*	2
CC1(C(=O)NCc2ccccc2)CSCC(=O)N1CCOc1ccccc1 (stereo unspecified)	-7	-16	/	/	/	/
Cc1oc2c(O)c(O)ccc2c(=O)c1-c1ccc(Cl)cc1	0	5	22	23	5	30*
O=c1c2cc(NC(=S)N3CCCCC3)ccc2nc2n1CCCCC2	12	-2	3	5	4	7
Cc1ccc(-c2cnc(C3CC3)o2)cc1S(=O)(=O)Nc1ccccc1	/	/	1	12	-4	31*
Cn1c(N)c(C(=O)CSc2nc(C3CC3)n(-c3ccccc3)n2)c(=O)[nH]c1=O	1	-2	3	7	3	32*
CCN(CC)CCNC(=O)c1ccc(NC(=O)CC(NC(=O)c2ccccc2Cl)c2ccccc2)cc1 (stereo unspecified)	0	-4	8	5	3	0
COCCCN1C(=O)C(CC(=O)NCc2ccco2)CC(C(=O)N(C)C)=C1C (stereo unspecified)	9	-4	/	/	/	/
O=C(NCCc1ccccc1)C1CCCN1C(=O)Nc1cccc(Cl)c1 (stereo unspecified)	4	-8	-1	8	27*	6
O=C1NC(=O)/C(=C/c2ccccc2OCc2ccccc2)S1	0	-10	10	5	16	3
CCCN(C(=O)CSc1cc(-c2ccccc2)c2ccc(OC)cc2n1)C1CCS(=O)(=O)C1 (stereo unspecified)	-1	4	6	-14	0	25*
O=C(CCS(=O)(=O)c1ccc(Br)cc1)NCCC1=CCCCC1	0	3	10	0	26*	1
CCOc1ccc(N=C/C=C/c2ccccc2)c(O)c1	9	8	2	0	0	32*
Cc1cc(NC(=O)NC(=O)c2ccccc2NC(=O)CN)ccc1Oc1ncc(Br)cn1	6	-1	15	-1	-2	/
O=C(C[C@H]1C/C=C\CC[C@H](Cc2ccc(F)cc2)C(=O)O[C@@H](c2ccccc2)CNC1=O)N[C@H](CO)Cc1ccccc1	2	3	2	7	13	2
O=C(O)c1ccc(N/N=C/c2cc3cc4c(cc3nc2Cl)OCCO4)cc1	7	-3	4	2	8	30*
CC1Nc2ccccc2C(=O)N1NS(C)(=O)=O (stereo unspecified)	7	-2	5	21	3	28*
COc1ccc(-c2coc3c(C(=O)Nc4cccc(NS(C)(=O)=O)c4)cccc23)c(C)c1	20	-11	/	/	/	/
CCc1ccc(S(=O)(=O)/N=C2\C=C(Nc3ccc(C(=O)O)cc3)C(=O)c3ccccc32)cc1	-9	-1	58*	50*	32*	33*
CC(C)C[C@@H](CNCC(=O)[C@H](Cc1ccccc1)NC(=O)c1[nH]cnc1C(=O)N[C@@H](C)CN)NC(=O)c1nc[nH]c1C(=O)N[C@@H](C)C(=O)O	-1	2	12	0	5	/
COC(=O)C1=C(C)N(C)C(=NCc2ccc(OC)cc2)NC1c1ccccc1C(F)(F)F (stereo unspecified)	7	-16	/	/	/	/
SMILES	ARFGAP1 inhibitor	ASAP1 inh	PAFAH1B3 inh	PAFAH2 inh	PAFAH1B2 FP inh	pPAFAH inh
Cc1ccccc1NS(=O)(=O)c1ccc(C2CNC(=O)C2)cc1 (stereo unspecified)	6	2	4	-1	4	33*
CC(=O)c1sc(Nc2ccc(Oc3ccccc3)cc2)nc1C	6	6	/	/	/	/
CCNC(=S)N/N=C/c1cn(Cc2ccc(F)cc2)c2ccccc12	-2	1	24	4	4	11
Nc1[nH]c(C(=O)c2ccccc2)c(-c2cccc(C(F)(F)F)c2)c1C(=O)c1c[nH]c2ccccc12	9	14	/	/	/	/
CCOC(=O)Cc1csc(NC(=O)CSc2nc(-c3ccccc3)c(C#N)c(=O)[nH]2)n1	-10	20	14	0	65*	-3
COc1ccc(-c2nc3ccccc3n(CC(C)C)c2=O)cc1	-13	-10	/	/	/	/
O=C1NC(c2ccncc2)C(C(=O)c2cccs2)C(O)(C(F)(F)F)N1 (stereo unspecified)	-7	-6	8	5	8	6
COC(=O)c1ccc(N2CCc3ccccc32)c([N+](=O)[O-])c1	-2	12	2	5	7	25*
CCCCCCCC1=CC2=CC(=O)C(C)(OC(C)=O)C(=O)C2=CN1CCc1ccccc1 (stereo unspecified)	/	/	/	/	/	10
N#Cc1c(N)sc(=S)c2c1CCN(Cc1ccccc1)C2	/	/	/	/	/	40*
N/C(CCS(=O)(=O)c1ccc(Cl)cc1)=N\OC(=O)c1ccc(Cl)cc1	7	-3	-1	22	1	6
COc1ccc(/C=N/NC(=O)C(=O)/C=C2\NC3(CCCC3)Cc3ccccc32)cc1	-11	-3	0	-14	-5	1
Cc1ccccc1C(=O)c1cccn1CC(=O)NCc1ccc(Cl)cc1	8	1	10	6	31*	1
N#C/C(=C\c1ccc(N2CCOCC2)o1)C(=O)NC1CCCCC1	-6	3	3	2	24*	-2
COCCNC(=O)c1c(N)[nH]c(C(=O)c2ccc(Br)cc2)c1-c1ccc(Br)cc1	-2	-8	/	/	/	/
CCOc1ccc(CN(C)CC(=O)Nc2cccc(S(=O)(=O)N(C)c3ccccc3)c2)cc1	9	-12	1	-3	1	28*
CCOC(=O)c1nn(-c2ccccc2)c(=O)c2c(N)scc12	-24	2	14	9	5	1
COC(=O)C1=C(C)N(Cc2ccccc2C(F)(F)F)C(=NCC2CC2)NC1c1ccc(C(F)(F)F)cc1 (stereo unspecified)	4	-5	/	/	/	/
CCC(C)NS(=O)(=O)c1ccc(S(=O)(=O)N(CC(=O)Nc2ccccc2)CC2CCCO2)cc1 (stereo unspecified)	-10	-5	-5	-2	-3	31*
Cc1cccc(S(=O)(=O)N(C)C[C@H]2OCc3cnnn3CCCC(=O)N([C@H](C)CO)C[C@H]2C)c1	-12	2	/	/	/	/
O=C1CC(/C=C/c2ccco2)=Nc2ccccc2N1	/	/	10	7	6	26*
O=C1NC(c2cccs2)C(C(=O)c2ccccc2)C(O)(C(F)(F)F)N1 (stereo unspecified)	8	-4	3	3	32*	0
